ChEMBL document CHEMBL1123489, “Antineoplastic activity of 3'-(chloroethyl)nitrosourea analogues of 2'-deoxyuridine and 2'-deoxy-5-fluorouridine” (J Med Chem, 1986)

Experiments:
[1] = Half-life, determined by incubation at 37 degree celsius in PBS (pH 7.4)
[2] = test system: L1210; test: Effect on the maximum weight loss of mice bearing L1210 leukemia at a dose of 20 mg/kg; settings: Mus musculus
[3] = test system: L1210; test: Effect on the survival time of mice bearing L1210 leukemia at a dose of 20 mg/kg; format: functional, Mus musculus
Procedure, shortened: (§1)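 L1210 ascites cells from 7-day growths in donor CDF1 female mice were diluted in isotonic saline, and about 10^5 cells were injected i.p. Drug was given as one i.p. injection in isotonic saline, 24 h after implantation. Groups held five or six weight-matched mice, with saline vehicle controls. T/C × 100 = treated/control survival time in dying animals; >60-day survivors counted.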

[4] = test system: L1210; test: Effect on the survival time of mice bearing L1210 leukemia at a dose of 20 mg/kg on 30th day; format: functional, Mus musculus
[5] = test system: L1210; test: Compound was tested in vitro for alkylating activity against L1210 leukemia cells in tumor bearing mice; format: functional, Mus musculus
Procedure, shortened: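 4-(4-Nitrobenzyl)pyridine alkylation measured after 120 min at 37 °C, pH 6.4. Activity expressed relative to BCNU (set at 1.00). Three determinations per compound.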

[6] = test system: L1210; test: Effect on the survival time of mice bearing L1210 leukemia at a dose of 80 mg/kg; format: functional, Mus musculus
Procedure, shortened: as §1

[7] = test system: L1210; test: Compound was tested in vitro for carbomoylating activity against L1210 leukemia cells in tumor bearing mice; format: functional, Mus musculus
Procedure, shortened: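 Extent of carbamoylation of 5'-amino-5'-deoxythymidine measured after incubation with nitrosourea for 6 h at 37 °C in phosphate-buffered saline. Activity expressed relative to BCNU (set at 1.00). Three determinations per compound.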

[8] = test system: L1210; test: Effect on the maximum weight loss of mice bearing L1210 leukemia at a dose of 40 mg/kg on days 5-8
[9] = test system: L1210; test: Effect on the survival time of mice bearing L1210 leukemia at a dose of 80 mg/kg on 30th day; format: functional, Mus musculus
[10] = test system: L1210; test: Effect on the survival time of mice bearing L1210 leukemia at a dose of 40 mg/kg; format: functional, Mus musculus
Procedure, shortened: as §1

[11] = test system: L1210; test: Compound was tested in vitro for cytotoxicity against L1210 leukemia cells in tumor bearing mice.; format: functional; settings: Mus musculus, read-out: ED50 (the source's name)
Procedure, shortened: (§2)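 Mouse L1210 cells grown in suspension in Fischer's medium with 10% horse serum, 37 °C, 5% CO2. Exponential-phase cells at 2 × 10⁴ cells/mL exposed to compound. Cell number counted against drug-free control after 24, 48 and 72 h. ED50 (concentration inhibiting growth by 50%) estimated from dose-response curves from replicate independent experiments.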

[12] = test system: L1210; test: Effect on the maximum weight loss of mice bearing L1210 leukemia at a dose of 80 mg/kg on days 9; format: functional, Mus musculus
[13] = test system: L1210; test: Effect on the survival time of mice bearing L1210 leukemia at a dose of 40 mg/kg on 30th day; format: functional, Mus musculus
[14] = test system: L1210; test: Compound was tested in vitro for cytotoxicity against L1210 leukemia cells in tumor bearing mice; format: functional; settings: Mus musculus, read-out: ED50 (the source's name)
Procedure, shortened: as §2

[15] = test system: L1210; test: Effect on the maximum weight loss of mice bearing L1210 leukemia at a dose of 80 mg/kg on days 11; format: functional, Mus musculus
[16] = test system: L1210; test: Effect on the maximum weight loss of mice bearing L1210 leukemia at a dose of 40 mg/kg on days 6-8

Structure (SMILES): O=NN(CCCl)C(=O)N[C@@H]1CC(n2cc(F)c(=O)[nH]c2=O)O[C@@H]1CO (stereo not given in full)
- half-life [1]: 36.1 min
- Max weight loss [2]: None
- Average survival days [3]: 18.7
- Body weight [3]: 26.1 g
- T/C [3]: 223%
- Weight change [3]: 4%
- Body weight [4]: 22 g
- Activity [5]: 1.78
- Average survival days [6]: 9
- Body weight [6]: 20.5 g
- T/C [6]: 107%
- Weight change [6]: 4%
- Activity [7]: 0.77
- Max weight loss [8]: 3%
- Body weight [9]: 21.3 g
- Average survival days [10]: 14
- Body weight [10]: 19.5 g
- T/C [10]: 167%
- Weight change [10]: 5%
- EC50 [11]: 2.5 µM
- Max weight loss [12]: 14%
- Body weight [13]: 22.1 g

Structure (SMILES): Cc1cn([C@H]2C[C@H](N)[C@@H](CO)O2)c(=O)[nH]c1=O [3-AMINO- 3-DEOXYTHYMIDINE]
- EC50 [11]: 0.8 µM

Structure (SMILES): O=NN(CCCl)C(=O)NCCCl [CARMUSTINE]
- half-life [1]: 50 min
- Activity [5]: 1
- Activity [7]: 1
- EC50 [11]: 4 µM

Structure (SMILES): NC1CC(n2cc(F)c(=O)[nH]c2=O)OC1CO (stereo not given)
- EC50 [11]: 15 µM

Structure (SMILES): Cc1cn(C2CC(NC(=O)N(CCCl)N=O)C(CO)O2)c(=O)[nH]c1=O (stereo not given)
- half-life [1]: 37.3 min
- Activity [5]: 2
- Activity [7]: 0.85
- EC50 [11]: 1.5 µM

Structure (SMILES): N[C@H]1C[C@H](n2ccc(=O)[nH]c2=O)O[C@@H]1CO
- EC50 [11]: 18 µM

Structure (SMILES): O=NN(CCCl)C(=O)N[C@@H]1CC(n2ccc(=O)[nH]c2=O)O[C@@H]1CO (stereo not given in full)
- half-life [1]: 27.3 min
- Max weight loss [2]: None
- Average survival days [3]: 20.4
- Body weight [3]: 18.8 g
- T/C [3]: 243%
- Weight change [3]: 9%
- EC50 [14]: 12.5 µM
- Body weight [4]: 22 g
- Activity [5]: 1.65
- Average survival days [6]: 8.3
- Body weight [6]: 19.5 g
- T/C [6]: 99%
- Weight change [6]: 13%
- Activity [7]: 0.85
- Max weight loss [15]: 21%
- Body weight [9]: 20.8 g
- Average survival days [10]: 31
- Body weight [10]: 19 g
- T/C [10]: 369%
- Weight change [10]: 5%
- Body weight [13]: 22.1 g
- Max weight loss [16]: 2%
